Laboratory results: ChEMBL document CHEMBL1137665, “Antistaphylococcal activity of CG400549, a new experimental FabI inhibitor, compared with that of other agents” (2007)
Values after ≈ are worked out from the molar mass of the structure shown.

Assays:
Staphylococcus aureus [1] = assay: Antimicrobial activity against methicillin-susceptible Staphylococcus aureus by agar dilution CLSI method; format: functional
How it was run: (§1)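 CLSI agar dilution MIC against S. aureus clinical isolates. Calcium was added to the medium for daptomycin testing. Vancomycin plates were read after a full 24-h incubation.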

Staphylococcus aureus [2] = assay: Antimicrobial activity against methicillin-resistant Staphylococcus aureus by agar dilution CLSI method; format: functional; how it was run: as §1

CC[C@H]1OC(=O)[C@H](C)[C@@H](O[C@H]2C[C@@](C)(OC)[C@@H](O)[C@H](C)O2)[C@H](C)[C@@H](O[C@@H]2O[C@H](C)C[C@H](N(C)C)[C@H]2O)[C@](C)(O)C[C@@H](C)CN(C)[C@H](C)[C@@H](O)[C@]1(C)O [AZITHROMYCIN]
MIC50 (Staphylococcus aureus [1]): 1 µg/mL (≈ 1.34 µM) | MIC90 (Staphylococcus aureus [1]): > 64 µg/mL | MIC50 (Staphylococcus aureus [2]): > 64 µg/mL

C[C@H]1COc2c(N3CCN(C)CC3)c(F)cc3c(=O)c(C(=O)O)cn1c23.C[C@H]1COc2c(N3CCN(C)CC3)c(F)cc3c(=O)c(C(=O)O)cn1c23.O [LEVOFLOXACIN]
MIC50 (Staphylococcus aureus [1]): 0.25 µg/mL | MIC90 (Staphylococcus aureus [1]): 4 µg/mL | MIC50 (Staphylococcus aureus [2]): 1 µg/mL | MIC90 (Staphylococcus aureus [2]): > 32 µg/mL
